According to ChEMBL document CHEMBL5247600, “Rational design of metabolically stable HDAC inhibitors: An overhaul of trifluoromethyl ketones” (Eur J Med Chem, 2022):
Calls of active or inactive are those of the source. No cut-off for these calls is given here.

Legend:
HCT-116 [1] = assay: Anticancer activity against human HCT-116 cells assessed as cell growth inhibition incubated for 3 days by methylene blue staining based colorimetric assay; assay type: functional; conditions: HCT-116, 72 h
[2] = system: Panel NCI-60 (60 carcinoma cell lines); assay: Anticancer activity against human Panel NCI-60 (60 carcinoma cell lines) cells assessed as total cell growth inhibition incubated for 3 days by methylene blue staining based colorimetric assay relative to control; assay type: functional; conditions: 72 h, time 3 day
Method in brief: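 NCI-60 five-dose screen at five concentrations. […] TGI is the concentration giving total growth inhibition.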

[3] = system: Panel NCI-60 (60 carcinoma cell lines); assay: Anticancer activity against human Panel NCI-60 (60 carcinoma cell lines) cells assessed as cell growth inhibition at 10 uM incubated for 3 days by methylene blue staining based colorimetric assay relative to control; assay type: functional; set-up: scale not given: the % may be the effect or the level left; conditions: time 3 day
Method in brief: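 NCI-60 one-dose screen at a single concentration of 10 μM. Read-out is mean growth percentage across the panel; positive values denote cytostatic activity and negative values cytotoxicity.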

MDA-MB-468 = assay: cells; assay type: functional, cell-based; conditions: Homo sapiens, MDA-MB-468, 72 h
HT-1080 = assay: Anticancer activity against human HT-1080 cells assessed as cell growth inhibition incubated for 3 days by methylene blue staining based colorimetric assay; assay type: functional; conditions: HT-1080, 72 h
Method in brief: (§1)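 Cells kept in DMEM with 10% calf or fetal bovine serum plus penicillin/streptomycin (1000 U/ml each) at 37 °C, 5% CO2. Seeded at 5000/well (n = 3), treated next day, then after 3 days fixed/stained 30 min at room temperature with methylene blue saturated in 50% ethanol.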

MDA-MB-231 = assay: Anticancer activity against human MDA-MB-231 cells assessed as cell growth inhibition incubated for 3 days by methylene blue staining based colorimetric assay; assay type: functional; conditions: MDA-MB-231, 72 h; method in brief: as §1
U2OS = assay: Anticancer activity against human U2OS cells assessed as cell growth inhibition incubated for 3 days by methylene blue staining based colorimetric assay; assay type: functional; conditions: 72 h; method in brief: as §1
NCI-H522 [4] = assay: cells; assay type: functional, cell-based; conditions: Homo sapiens, NCI-H522, 72 h
[5] = system: Panel NCI-60 (60 carcinoma cell lines); assay: Anticancer activity against human Panel NCI-60 (60 carcinoma cell lines) cells assessed as cell growth inhibition incubated for 3 days by methylene blue staining based colorimetric assay relative to control; assay type: functional; conditions: 72 h, time 3 day
Method in brief: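 NCI-60 five-dose screen at five concentrations. TGI is the concentration giving total growth inhibition.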

HeLa = assay: cells; assay type: functional, cell-based; conditions: Homo sapiens, 72 h
[6] = Metabolic stability in human Liver S9 fraction assessed as disappearance of compound and measured after 2 hrs by LC-ESI-MS analysis; assay type: ADME, subcellular; conditions: s9, 2 h
Method in brief: (§2)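 Human liver S9 fraction assay. Substrate 0.02 mM, 0.1 M buffer and 1 mM NADPH preincubated 10 min at 37 °C, then S9 (0.5 mg) added in 1 mL total; run in duplicate. Aliquots taken every 15 min or at 1 h and 2 h, residue taken up in methanol, diluted 1:1 with water and analysed by LC-ESI-MS tracking M+1 ions.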

HCT-116 [7] = assay: Induction of apoptosis in human HCT116 cells assessed as increase in cleaved PARP1 level at 5 to 10 uM incubated for 24 hrs by Western blot analysis; assay type: functional, cell-based; conditions: dose 5-10 µM
Method in brief: (§3)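 HCT116 cells treated 24 h at the indicated concentrations. Lysates normalized by BCA, run on 12.5% SDS-PAGE and transferred to PVDF. Blocked 1 h in 5% milk/PBST, primary antibody against cleaved PARP overnight at 4 °C, then HRP secondary 1:10 000 and ECL detection.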

[8] = Cytotoxicity against human RPE cells assessed as cell survival rate incubated for 3 days by methylene blue staining based colorimetric assay; assay type: toxicity; method in brief: as §1
HCT-116 [9] = assay: Anticancer activity against human HCT-116 cells assessed as cell survival rate incubated for 3 days by methylene blue staining based colorimetric assay; assay type: functional; conditions: HCT-116, 72 h; method in brief: as §1
NCI-H522 [10] = assay: Anticancer activity against human NCI-H522 cells assessed as cell survival rate incubated for 3 days by methylene blue staining based colorimetric assay; assay type: functional; conditions: NCI-H522, 72 h; method in brief: as §1
[11] = Cytotoxicity against human WI-38 cells assessed as cell survival rate at 30 uM incubated for 3 days by methylene blue staining based colorimetric assay; assay type: toxicity; conditions: time 3 day, read-out: Activity; method in brief: as §1
[12] = Cytotoxicity against human RPE cells assessed as cell survival rate at 30 uM incubated for 3 days by methylene blue staining based colorimetric assay; assay type: toxicity; conditions: time 3 day, read-out: Activity; method in brief: as §1
NCI-H522 [13] = assay: Anticancer activity against human NCI-H522 cells assessed as cell survival rate at 30 uM incubated for 3 days by methylene blue staining based colorimetric assay; assay type: functional; conditions: time 3 day; method in brief: as §1
[14] = Cytotoxicity against human WI-38 cells assessed as cell survival rate incubated for 3 days by methylene blue staining based colorimetric assay; assay type: toxicity; method in brief: as §1
HCT-116 [15] = assay: Anticancer activity against human HCT-116 cells assessed as cell survival rate at 30 uM incubated for 3 days by methylene blue staining based colorimetric assay; assay type: functional; conditions: time 3 day; method in brief: as §1
[16] = Metabolic stability in human Liver S9 fraction assessed as metabolite TFMA 90 formation and measured for 30 mins by LC-ESI-MS analysis; assay type: ADME, subcellular; conditions: s9, 0.5 h; method in brief: as §2
[17] = Metabolic stability in human Liver S9 fraction assessed as disappearance of compound and measured after 15 mins by LC-ESI-MS analysis; assay type: ADME, subcellular; method in brief: as §2
HCT-116 [18] = assay: Induction of apoptosis in human HCT116 cells assessed as increase in cleaved PARP1 level at 4 to 8 uM incubated for 24 hrs by Western blot analysis; assay type: functional, cell-based; conditions: dose 4-8 µM; method in brief: as §3

SMILES	IC50 (HCT-116 [1]) [µM]	other results
Cc1nc(NC(=O)CCCCCCNC(=O)C(O)(O)C(F)(F)F)sc1-c1ccccc1	10.1	–
O=C(CCCCCCNC(=O)C(O)(O)C(F)(F)F)Nc1nc2ccccc2s1	2.37	TGI [2]: 21.4 µM; Activity [3]: -2.45%; IC50 (MDA-MB-468): 1.31 µM; IC50 (HT-1080): 2.65 µM; IC50 (MDA-MB-231): 1.83 µM; IC50 (U2OS): 1.41 µM; IC50 (NCI-H522 [4]): 2.86 µM; GI50 [5]: 3.39 µM; IC50 (HeLa): 1.52 µM
OC(O)(c1c(F)c(F)c(-n2cc(-c3ccccc3)nn2)c(F)c1F)C(F)(F)F	> 100	–
O=C(CCCCCCNC(=O)C(O)(O)C(F)(F)F)Nc1cccc(Br)c1	3.06	–
O=C(CCCCCCNC(=O)C(O)(O)C(F)(F)F)Nc1ccc(F)cc1	7.57	–
O=C(CCCCCNC(=O)c1cc(=O)c(O)co1)Nc1ccccc1	> 100	–
O=C(CCCCCCNC(=O)C(O)(O)C(F)(F)F)Nc1ccccc1	9.14	–
COc1ccc(OC)c(NC(=O)CCCCCCNC(=O)C(O)(O)C(F)(F)F)c1	3.87	Activity [3]: 35%
O=C(CCCCCCNC(=O)C(O)(O)C(F)(F)F)Nc1nc(-c2ccccc2)c(-c2ccccc2)s1	29.9	–
Cc1ccc(S(=O)(=O)Nc2ccc(NC(=O)CCCCCCNC(=O)C(O)(O)C(F)(F)F)cc2)cc1	17.2	–
O=C(CCCCCCCNC(=O)C(O)(O)C(F)(F)F)Nc1ccccc1	41.7	–
O=C(CCCCCCNC(=O)C(O)(O)C(F)(F)F)Nc1nccs1	10.8	Stability [6]: Stable
COc1ccc(-c2cnc(NC(=O)CCCCCCNC(=O)C(O)(O)C(F)(F)F)s2)cc1	–	TGI [2]: 8.51 µM
COc1cc(NC(=O)CCCCCCNC(=O)C(O)(O)C(F)(F)F)cc(OC)c1OC	14.1	–
O=C(CCCCCCNC(=O)C(O)(O)C(F)(F)F)Nc1c(F)cc(F)cc1F	22.2	–
O=C(CCCCCCNC(=O)C(O)(O)C(F)(F)F)Nc1nc2ccc(F)cc2s1	6.47	–
COc1cccc(NC(=O)CCCCCCNC(=O)C(O)(O)C(F)(F)F)c1	6.11	–
COc1ccccc1NC(=O)CCCCCCNC(=O)C(O)(O)C(F)(F)F	10.1	–
COc1ccc2nc(NC(=O)CCCCCCNC(=O)C(O)(O)C(F)(F)F)sc2c1	7.56	–
O=C(CCCCCCNC(=O)C(O)(O)C(F)(F)F)Nc1nc2ccc(Cl)cc2s1	11	–

SMILES	IC50 (HCT-116 [1]) [µM]	other results
NC(=O)C(=O)NCCCCCCCC(=O)Nc1ccccc1	> 100	–
O=C(CCCCCNC(=O)c1ccc[nH]1)Nc1ccccc1	> 100	–
O=C(CCCCCCNC(=O)C(O)(O)C(F)(F)F)Nc1ccc(C(=O)c2ccccc2)cc1	> 40	–
O=C(CCCCCCNC(=O)C(O)C(F)(F)F)Nc1nccs1 (stereo not drawn)	> 40	Stability [6]: Stable
NC(=O)C(=O)NCCCCC(=O)Nc1ccccc1	> 100	–
O=C(CCCCNC(=O)c1cc(=O)c(O)co1)Nc1ccccc1	> 100	–
O=C(CCCCCCC(O)C(F)(F)F)Nc1ccccc1 (stereo not drawn)	> 40	–
O=C(CCCCCCNC(=O)C(O)(O)C(F)(F)F)Nc1ccc(S(F)(F)(F)(F)F)cc1	9.11	–
OC(c1c(F)c(F)c(-n2cc(-c3ccccc3)nn2)c(F)c1F)C(F)(F)F (stereo not drawn)	> 100	–
O=C(CCCCCCNC(=O)c1cc(=O)c(O)co1)Nc1ccccc1	> 100	–
CCOc1ccc(-c2cnc(NC(=O)CCCCCCNC(=O)C(O)(O)C(F)(F)F)s2)cc1	4.05	–
O=C(CCCCCCNC(=O)C(O)(O)C(F)(F)F)Nc1ncc(-c2ccc(Br)cc2)s1	–	Activity (HCT-116 [7]): Active; TGI [2]: 11.4 µM; Activity [3]: -11.47%
O=C(CCCCCCNC(=O)C(O)(O)C(F)(F)F)Nc1ccc(-c2ccccc2)cc1	–	TGI [2]: 15.1 µM; Activity [3]: 2.1%
O=C(CCCCCCCNC(=O)c1cc(=O)c(O)co1)Nc1ccccc1	> 100	–
O=C(CCCCCCNC(=O)C(O)(O)C(F)(F)F)Nc1ccccc1Br	14.5	–
O=C(CCCCCCNC(=O)C(O)(O)C(F)(F)F)Nc1ncc(-c2ccccc2)s1	–	Activity [3]: -10.06%
NC(=O)C(=O)NCCCCCC(=O)Nc1ccccc1	> 100	–
C/C(=N\O)C(=O)NCCCCCC(=O)Nc1ccccc1	> 100	–
CC(=O)C(=O)NCCCCCC(=O)Nc1ccccc1	> 100	–
O=C(CCCNC(=O)C(O)(O)C(F)(F)F)Nc1ccccc1	34.8	–

SMILES	IC50 (HCT-116 [1]) [µM]	other results
CC(=O)c1ccc(NC(=O)CCCCCCNC(=O)C(O)(O)C(F)(F)F)cc1	12.1	–
O=C(CCCCCCNC(=O)C(O)(O)C(F)(F)F)Nc1nc2ccccc2o1	3.45	–
O=C(CCCCNC(=O)C(O)(O)C(F)(F)F)Nc1ccccc1	20.3	–
O=C(CCCCCCC(=O)Nc1ccccc1)NO [VORINOSTAT]	–	IC50 (HT-1080): 3.56 µM
O=C(CCCCCCNC(=O)C(O)(O)C(F)(F)F)Nc1ccc(Cl)cc1	4.23	TGI [2]: 26.9 µM; Activity [3]: 15.99%; GI50 [5]: 5.13 µM
O=C(CCCCCCNC(=O)C(O)(O)C(F)(F)F)Nc1nc2ccc(Br)cc2o1	12.1	–
O=C(CCCCCCNC(=O)C(O)(O)C(F)(F)F)Nc1ccncc1	6.67	–
C/C(=N\O)C(=O)NCCCCC(=O)Nc1ccccc1	> 100	–
C/C(=N\O)C(=O)NCCCCCCC(=O)Nc1ccccc1	> 100	–
COc1ccc(NC(=O)CCCCCCNC(=O)C(O)(O)C(F)(F)F)cc1	4.52	IC50 at 3 days [8]: > 30 µM; IC50 (HCT-116 [9]): 3.13 µM; Activity [3]: 37.09%; IC50 (NCI-H522 [10]): 8.05 µM; viability at 72 h, 30 µM [11]: > 80%; viability at 72 h, 30 µM [12]: > 50%; Activity (NCI-H522 [13]): 20%; IC50 at 3 days [14]: > 30 µM; Activity (HCT-116 [15]): 10%
O=C(CCCCCCC(=O)C(F)(F)F)Nc1ccccc1	10.1	Stability [16]: Unstable; Stability [17]: Unstable
O=C(CCCCCCNC(=O)C(O)(O)C(F)(F)F)Nc1ccc(F)cc1F	18.5	–
O=C(CCCCCCNC(=O)C(O)(O)C(F)(F)F)Nc1ccc(Br)cc1	–	TGI [2]: 20.9 µM; Activity [3]: 2.58%; GI50 [5]: 3.16 µM
O=C(CCCCCCNC(=O)C(O)(O)C(F)(F)F)Nc1cccc2ccccc12	6.48	–
O=C(CCCCCCNC(=O)C(O)(O)C(F)(F)F)Nc1nc2ccc(Br)cc2s1	10.3	–
COc1ccc2sc(NC(=O)CCCCCCNC(=O)C(O)(O)C(F)(F)F)nc2c1	2.18	Activity (HCT-116 [18]): Active; TGI [2]: 12.3 µM; Activity [3]: -4.91%; IC50 (MDA-MB-468): 3.65 µM; IC50 (HT-1080): 2.28 µM; IC50 (MDA-MB-231): 0.81 µM; IC50 (U2OS): 3.29 µM; IC50 (NCI-H522 [4]): 3.23 µM; GI50 [5]: 1.23 µM
CC(=O)C(=O)NCCCCCCC(=O)Nc1ccccc1	> 100	–
CC(=O)C(=O)NCCCCC(=O)Nc1ccccc1	> 100	–
